From ChEMBL document CHEMBL1124068, “5-Methyl-2-pyrrolidone analogues of oxotremorine as selective muscarinic agonists” (J Med Chem, 1988)
The source made the active and inactive calls.

Tests used:
[1] = organism: Cavia porcellus; assay: Equilibrium dissociation constant receptor complex, measured in guinea pig ileum; type: functional
[2] = organism: Cavia porcellus; assay: Equilibrium dissociation constant receptor complex, measured in guinea pig urinary bladder; type: functional
[3] = organism: Cavia porcellus; assay: Maximum contractile response relative to that elicited by carbachol was measured in guinea pig ileum; type: functional
Method in brief: (§1)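 Isolated guinea pig ileum in Tyrode solution (pH 7.4) with 0.3 mM hexamethonium, 37 °C; isotonic contractions at 1 g tension. Cumulative agonist concentration-response curves, concentration raised stepwise by factor 2.15; maxima expressed relative to carbachol.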

[4] = organism: Cavia porcellus; assay: Maximum contractile response relative to that elicited by carbachol was measured in guinea pig urinary bladder; type: functional
Method in brief: (§2)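 Guinea pig bladder strips in Krebs-Henseleit solution (pH 7.4) with 0.3 mM hexamethonium, 37 °C; isotonic recording at 1 g tension; cumulative agonist additions increased by factor 3.16; responses referenced to carbachol.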

[5] = test system: Mus musculus; assay: Tremorolytic activity administered intraperitoneally to mice; type: functional; details: ip
Method in brief: (§3)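 Antagonists given ip to groups of six or more male Swiss-Webster mice (24-32 g), six untreated controls; 20 min later iv oxotremorine ED50 for grade 2 intermittent spontaneous tremor found by up-and-down method. Dose doubling oxotremorine ED50 derived by linear regression; values are means ± standard errors.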

[6] = Acute toxicity administered intraperitoneally to mice; type: organism-based; details: mouse, in vivo, ip
[7] = organism: Cavia porcellus; assay: Concentration that elicits 50% of its own maximum contractile response in guinea pig ileum; type: functional; method in brief: as §1
[8] = organism: Cavia porcellus; assay: Efficacy relative to that of carbachol; type: functional
[9] = test system: Mus musculus; assay: Muscarinic activity administered intraperitoneally to mice, expressed as salivation; type: functional; details: ip
Method in brief: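 Male Swiss-Webster mice (24-32 g) dosed ip at 20.5 ± 1.0 °C; salivation judged by pressing mouth onto absorbent tissue; threshold dose estimated by up-and-down method.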

[10] = test system: Mus musculus; assay: Central muscarinic activity administered intraperitoneally to mice, expressed as analgesia; type: functional; details: ip
Method in brief: (§4)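 Male Swiss-Webster mice (24-32 g), ip, 20.5 ± 1.0 °C; tail-flick test, 15 s cut-off, groups of ten at three to four dose levels. Reaction time above control mean plus 3 SD counted as increased; ED50 by probit analysis.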

[11] = test system: Mus musculus; assay: Central muscarinic activity administered intraperitoneally to mice, expressed as hypothermia; type: functional; details: ip
Method in brief: (§5)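 Rectal temperature (probe ~25 mm) in male Swiss-Webster mice (24-32 g) after ip dosing at 20.5 ± 1.0 °C; six mice per dose, five to six doses, readings every 20 min for 3 h. Maximal fall from pretreatment used; ED50 from logistic fit.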

[12] = organism: Cavia porcellus; assay: Concentration that elicits 50% of its own maximum contractile response in guinea pig urinary bladder; type: functional; method in brief: as §2
[13] = organism: Cavia porcellus; assay: Efficacy relative to that of carbachol (guinea pig urinary bladder); type: functional
[14] = test system: Mus musculus; assay: Tremorolytic activity administered intraperitoneally to mice; c = no significant blockade was observed; type: functional, organism-based; method in brief: as §3
[15] = test system: Mus musculus; assay: Central muscarinic activity administered intraperitoneally to mice, expressed as analgesia; d = no effect was observed; type: functional, organism-based; method in brief: as §4
[16] = test system: Mus musculus; assay: Central muscarinic activity administered intraperitoneally to mice, expressed as hypothermia; d = no effect was observed; type: functional, organism-based; method in brief: as §5

| SMILES | Kd [1] [nM] | Kd [2] [nM] | Emax [3] | Emax [4] | ED50 [5] [µmol/kg] | LD50 [6] [µmol/kg] | EC50 [7] [nM] | Relative efficacy [8] | ED50 [9] [µmol/kg] | ED50 [10] [µmol/kg] | ED50 [11] [µmol/kg] | EC50 [12] [nM] | Relative efficacy [13] | ED50 [14] | ED50 [15] | ED50 [16] |
| --- | --- | --- | --- | --- | --- | --- | --- | --- | --- | --- | --- | --- | --- | --- | --- | --- |
| CCN(CC)CC#CCN1C(=O)CCC1C (centres undefined) | 1100 | 2100 | 0 | 0 | 5.1 | 720 | – | – | – | – | – | – | – | – | – | – |
| CCN(C)CC#CCN1C(=O)CCC1C (centres undefined) | 1800 | 2500 | 0 | 0 | 6.7 | 636 | – | – | – | – | – | – | – | – | – | – |
| CN1[C@@H]2CC[C@H]1C[C@@H](OC(=O)C(CO)c1ccccc1)C2 (some centres undefined) [ATROPINE] | – | – | – | – | 0.57 | – | – | – | – | – | – | – | – | – | – | – |
| CC1CCC(=O)N1CC#CCN1CCCC1 (centres undefined) | – | – | – | – | 0.36 | 107 | – | – | – | – | – | – | – | – | – | – |
| CC(=O)N(C)C(C)C#CCN1CCCC1 (centres undefined) | 240 | 140 | 82.6 | <5 | 0.63 | 665 | 190 | 0.012 | 0.65 | 0.37 | 0.75 | – | – | – | – | – |
| C[N+](C)(C)CCOC(N)=O.[Cl-] [CARBACHOL] | 14100 | 17000 | 100 | 100 | – | – | 110 | 1 | – | – | – | 900 | 1 | – | – | – |
| CC1CCC(=O)N1CC#CCN1CCC1 (centres undefined) | 520 | 580 | 90 | 21.4 | 4.6 | 192 | 230 | 0.02 | 1.3 | 0.71 | 4.9 | 4600 | 0.022 | – | – | – |
| CC1CCC(=O)N1CC#CCN(C)C (centres undefined) | 4300 | 11800 | 102 | 58.1 | 22.8 | 402 | 910 | 0.04 | 4 | 1.5 | 13.1 | 15000 | 0.064 | – | – | – |
| CC[N+](C)(C)CC#CCN1C(=O)CCC1C.[I-] (centres undefined) | 4900 | 3500 | 28.7 | 0 | – | 176 | 3200 | 0.0036 | – | – | – | – | – | No significant blockade | – | – |
| CC1CCC(=O)N1CC#CC[N+](C)(C)C.[I-] (centres undefined) | 1700 | 2800 | 100 | 71.4 | – | 33.6 | 180 | 0.057 | 12 | – | – | 2000 | 0.062 | inactive | inactive | inactive |
| O=C1CCCN1CC#CCN1CCCC1 [OXOTREMORINE] | – | – | – | – | – | – | – | – | 0.29 | 0.05 | 0.22 | – | – | – | – | – |
